ChEMBL document CHEMBL4414577, “Discovery of Pyrrolo[2,3-b]pyridine (1,7-Dideazapurine) Nucleoside Analogues as Anti-Trypanosoma cruzi Agents” (J Med Chem, 2019)
pEC50: −log10 of the molar value. Activity calls are given as the source filed them. The calls are words filed in the database; no cut-off is given here.

Tests used:
[1] = Cytotoxicity against human MRC5 SV2 cells assessed as reduction in cell viability incubated for 3 days by resazurin dye based assay; settings: MRC-5 SV2, 72 h
Trypanosoma cruzi [2] = experiment: Antitrypanosomal activity against Trypanosoma cruzi Tulahuen CL2 amastigotes infected in human MRC5 SV2 cells incubated for 7 days by chlorophenol red beta-D-galactopyranoside substrate based spectrophotometric assay; format: functional, organism-based; settings: Tulahuen CL2, MRC-5 SV2, 168 h
In short: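 Intracellular amastigotes of β-galactosidase-expressing Tulahuen strain grown in MRC-5 fibroblast host cells. EC50 in μM given as mean and SEM of two or three independent experiments; some values come from a single determination.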

[3] = Selectivity index, ratio for EC50 for human MRC5 SV2 cells to EC50 for Trypanosoma cruzi Tulahuen CL2 amastigotes infected in human MRC5 SV2 cells; format: toxicity, cell-based; settings: read-out: Ratio EC50
Trypanosoma cruzi [4] = experiment: Antitrypanosomal activity against bloodstream form of Trypanosoma cruzi Y trypomastigotes measured after 24 hrs by Neubauer chamber-based light microscopic analysis; format: functional, organism-based
L929 = experiment: Cytotoxicity against mouse L929 cells assessed as reduction in cell viability; format: cell-based
Trypanosoma cruzi [5] = experiment: (§1) In vivo antitrypanosomal activity against Trypanosoma cruzi Y trypomastigotes infected in Swiss mouse assessed as reduction in parasitemia at 100 mg/kg, po administered once daily via gavage for 5 days starting from 5 days post-infection and measured 8 days post-infection by light microscopic method relative to control; format: functional; set-up: scale not given: the % may be the effect or the level left
In short: (§2)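 Male Swiss Webster mice (18-20 g, 4-5 weeks) infected i.p. with 10⁴ Y-strain bloodstream trypomastigotes; six per group. Oral gavage from 5 dpi for 5 consecutive days: test compound at 25 mg/kg b.i.d. (2.0 mg/mL in 10% EtOH, 0.1 M citrate pH 3.02), benznidazole at 100 mg/kg s.i.d. Parasites counted in 5 μL tail blood to 30 dpi; mortality followed daily to 40 dpi.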

Trypanosoma cruzi [6] = experiment: as §1, with “up to 30” for “8”; format: functional; set-up: scale not given: the % may be the effect or the level left; in short: as §2
Trypanosoma cruzi [7] = experiment: In vivo antitrypanosomal activity against Trypanosoma cruzi Y trypomastigotes infected in Swiss mouse assessed as mouse survival at 100 mg/kg, po administered once daily via gavage for 5 days starting from 5 days post-infection and measured daily up to 40 days post-infection; format: functional, organism-based; in short: as §2
[8] = Toxicity in Swiss Webster mouse infected with Trypanosoma cruzi Y trypomastigotes assessed as body weight loss at 100 mg/kg, po administered once daily via gavage for 5 days starting from 5 days post-infection and measured daily up to 40 days post-infection; format: organism-based; settings: in vivo
In short: (§3)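 Male Swiss Webster mice were infected i.p. with 10⁴ Y-strain trypomastigotes and treated by oral gavage for 5 days from 5 dpi. Regimens were 25 mg/kg b.i.d. (10% EtOH/citrate vehicle) or benznidazole 100 mg/kg s.i.d. Body weight and visual clinical signs were monitored, with daily mortality checks up to 40 dpi. There were six mice per group.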

[9] = Toxicity in Swiss Webster mouse infected with Trypanosoma cruzi Y trypomastigotes assessed as appearance of clinical symptoms at 100 mg/kg, po administered once daily via gavage for 5 days starting from 5 days post-infection and measured daily up to 40 days post-infection; format: organism-based; settings: in vivo; in short: as §3
Trypanosoma cruzi [10] = experiment: (§4) In vivo antitrypanosomal activity against Trypanosoma cruzi Y trypomastigotes infected in Swiss mouse assessed as reduction in parasitemia at 100 mg/kg, po administered once daily for 5 days with 2 days interval for 3 cycles and measured 9 days post-infection by light microscopy; format: functional, organism-based
In short: (§5)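 Male Swiss Webster mice infected i.p. with 10⁴ Y-strain bloodstream trypomastigotes; six per group. Oral gavage from 5 dpi for 15 days (three 5-day rounds, 2 days off): test compound 25 mg/kg b.i.d., benznidazole 100 mg/kg s.i.d. Parasites counted in 5 μL tail blood to 30 dpi; mortality followed to 53 dpi.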

Trypanosoma cruzi [11] = experiment: as §4, with “up to 30” for “9”, “microscopy relative to control” for “microscopy”; format: functional, organism-based; in short: as §5
Trypanosoma cruzi [12] = experiment: In vivo antitrypanosomal activity against Trypanosoma cruzi Y trypomastigotes infected in Swiss mouse assessed as mouse survival at 100 mg/kg, po administered once daily for 5 days with 2 days interval for 3 cycles and measured […]; format: functional, organism-based; in short: as §5
[13] = Toxicity in Swiss Webster mouse infected with Trypanosoma cruzi Y trypomastigotes assessed as body weight loss at 100 mg/kg, po administered once daily for 5 days with 2 days interval for 3 cycles; format: organism-based; settings: in vivo
In short: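 Y-strain-infected male Swiss Webster mice were dosed orally for 15 days (three rounds of 5 days, 2 drug-free days between) starting at 5 dpi. Regimens were 25 mg/kg b.i.d. or benznidazole 100 mg/kg s.i.d. Weight loss was recorded as a sign of toxicity, with mortality checked daily up to 53 dpi. There were six mice per group.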

[14] = Cytotoxicity against Swiss mouse primary cardiac cells assessed as reduction in cell viability incubated for 24 hrs by PrestoBlue dye based colorimetry
Trypanosoma cruzi [15] = experiment: Antitrypanosomal activity against Trypanosoma cruzi Y amastigotes infected in Swiss mouse primary cardiac cells incubated for 168 hrs with media replenishment for every 48 hrs followed by compound washout and measured after 168 hrs by light microscopic method; format: functional, organism-based
In short: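 Cardiac cells plated 24 h, then infected 24 h at 37 °C with Y-strain bloodstream trypomastigotes (parasite:host 10:1) and washed. Serial dilutions (up to 5 µM) for 168 h at 37 °C, drug medium renewed every 48 h. PBS rinse, 168 h drug-free. Giemsa-stained; infected cells and parasites per cell scored in 200 cells. EC50 from infection-index inhibition; two experiments, duplicate.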

Trypanosoma cruzi [16] = experiment: In vivo antitrypanosomal activity against Trypanosoma cruzi Y trypomastigotes infected in Swiss mouse assessed as reduction in parasitemia at 100 mg/kg, po administered once daily via gavage for 5 days starting from 5 days post-infection in presence of cyclophosphamide by light microscopic method; format: functional, organism-based
Trypanosoma cruzi [17] = experiment: In vivo antitrypanosomal activity against Trypanosoma cruzi Y trypomastigotes infected in Swiss mouse assessed as reduction in parasitemia at 100 mg/kg, po administered once daily for 5 days with 2 days interval for 3 cycles in presence of cyclophosphamide by light microscopy; format: functional, organism-based

## Nc1ccnc2c1c(-c1ccccc1)cn2[C@@H]1O[C@H](CO)[C@@H](O)[C@H]1O
[1]
  pEC50: < 4.19
Trypanosoma cruzi [2]
  pEC50: < 4.19

## Nc1ccnc2c1ccn2[C@@H]1O[C@H](CO)[C@@H](O)[C@H]1O
[1]
  pEC50: 4.75
Trypanosoma cruzi [2]
  pEC50: 5.64
[3]
  selectivity ratio: 7.9

## Nc1ccnc2c1c(C(F)(F)F)cn2[C@@H]1O[C@H](CO)[C@@H](O)[C@H]1O
[1]
  pEC50: 6.14
Trypanosoma cruzi [2]
  pEC50: 5.81
[3]
  selectivity ratio: 0.47

## Cc1cn([C@@H]2O[C@H](CO)[C@@H](O)[C@H]2O)c2nccc(N)c12
[1]
  pEC50: 4.29
Trypanosoma cruzi [2]
  pEC50: 5.94
[3]
  selectivity ratio: 45
Trypanosoma cruzi [4]
  pEC50: < 4.30
L929
  pEC50: < 3.70

## Nc1ccnc2c1c(I)cn2[C@H]1C[C@H](O)[C@@H](CO)O1
[1]
  pEC50: < 4.19
Trypanosoma cruzi [2]
  pEC50: < 4.19

## Nc1ncnc2c1c(I)cn2[C@@H]1O[C@H](CO)[C@@H](O)[C@H]1O [IODOTUBERCIDIN]
[1]
  pEC50: 5.27
Trypanosoma cruzi [2]
  pEC50: 6.10
[3]
  selectivity ratio: 6.7

## Nc1ccnc2c1c(C#Cc1ccccc1)cn2[C@@H]1O[C@H](CO)[C@@H](O)[C@H]1O
[1]
  pEC50: < 4.19
Trypanosoma cruzi [2]
  pEC50: < 4.19

## C[C@H]1O[C@@H](n2cc(I)c3c(N)ccnc32)[C@H](O)[C@@H]1O
[1]
  pEC50: < 4.19
Trypanosoma cruzi [2]
  pEC50: < 4.19

## Nc1ccnc2[nH]cc(I)c12
[1]
  pEC50: < 4.19
Trypanosoma cruzi [2]
  pEC50: < 4.19

## OC[C@H]1O[C@@H](n2cc(I)c3cccnc32)[C@H](O)[C@@H]1O
[1]
  pEC50: 4.28
Trypanosoma cruzi [2]
  pEC50: 5.76
[3]
  selectivity ratio: > 30
Trypanosoma cruzi [4]
  pEC50: 4.44
L929
  pEC50: < 3.70

## Nc1ccnc2c1c(/C=C/c1ccccc1)cn2[C@@H]1O[C@H](CO)[C@@H](O)[C@H]1O
[1]
  pEC50: < 4.19
Trypanosoma cruzi [2]
  pEC50: < 4.19

## O=C(Cn1ccnc1[N+](=O)[O-])NCc1ccccc1 [BENZNIDAZOLE]
Trypanosoma cruzi [2]
  pEC50: 5.63
Trypanosoma cruzi [5]
  Activity: 100%
Trypanosoma cruzi [6]
  Activity: 100%
Trypanosoma cruzi [7]
  Activity: Active
[8]
  Activity: Non-Toxic
[9]
  Activity: Non-Toxic
Trypanosoma cruzi [10]
  Activity: Active
Trypanosoma cruzi [11]
  Activity: Active
Trypanosoma cruzi [12]
  Activity: inactive
[13]
  Activity: Non-Toxic
Trypanosoma cruzi [4]
  pEC50: 5.24
[14]
  pEC50: < 3.40
L929
  pEC50: < 3.70
Trypanosoma cruzi [15]
  pEC50: 5.57
Trypanosoma cruzi [16]
  Activity: inactive
Trypanosoma cruzi [17]
  Activity: inactive

## Nc1ccnc2c1c(Cl)cn2[C@@H]1O[C@H](CO)[C@@H](O)[C@H]1O
[1]
  pEC50: < 4.19
Trypanosoma cruzi [2]
  pEC50: 6.72
[3]
  selectivity ratio: > 337
Trypanosoma cruzi [4]
  pEC50: < 4.30
[14]
  pEC50: < 3.40
L929
  pEC50: < 3.70

## Nc1ccnc2c1c(F)cn2[C@@H]1O[C@H](CO)[C@@H](O)[C@H]1O
[1]
  pEC50: < 4.19
Trypanosoma cruzi [2]
  pEC50: 5.06
[3]
  selectivity ratio: > 7.3

## N#Cc1cn([C@@H]2O[C@H](CO)[C@@H](O)[C@H]2O)c2nccc(N)c12
[1]
  pEC50: 4.73
Trypanosoma cruzi [2]
  pEC50: 5.40
[3]
  selectivity ratio: 4.6

## C=Cc1cn([C@@H]2O[C@H](CO)[C@@H](O)[C@H]2O)c2nccc(N)c12
[1]
  pEC50: < 4.19
Trypanosoma cruzi [2]
  pEC50: 6.09
[3]
  selectivity ratio: > 79
Trypanosoma cruzi [4]
  pEC50: < 4.30
L929
  pEC50: < 3.70

## Nc1ccnc2c1c(I)cn2[C@@H]1O[C@H](CO)C[C@H]1O
[1]
  pEC50: < 4.19
Trypanosoma cruzi [2]
  pEC50: < 4.19

## C#Cc1cn([C@@H]2O[C@H](CO)[C@@H](O)[C@H]2O)c2nccc(N)c12
[1]
  pEC50: 4.23
Trypanosoma cruzi [2]
  pEC50: 7.10
[3]
  selectivity ratio: 730
Trypanosoma cruzi [4]
  pEC50: 4.39
L929
  pEC50: < 3.70

## Nc1ccnc2c1c(C1CCCCC1)cn2[C@@H]1O[C@H](CO)[C@@H](O)[C@H]1O
[1]
  pEC50: < 4.19
Trypanosoma cruzi [2]
  pEC50: < 4.19

## OC[C@H]1O[C@@H](n2cc(I)c3c(Cl)ccnc32)[C@H](O)[C@@H]1O
[1]
  pEC50: 5.66
Trypanosoma cruzi [2]
  pEC50: 5.67
[3]
  selectivity ratio: 1

## Nc1ccnc2c1c(-c1ccccn1)cn2[C@@H]1O[C@H](CO)[C@@H](O)[C@H]1O
[1]
  pEC50: < 4.19
Trypanosoma cruzi [2]
  pEC50: < 4.19

## Nc1ccnc2c1c(C1=CCCCC1)cn2[C@@H]1O[C@H](CO)[C@@H](O)[C@H]1O
[1]
  pEC50: < 4.19
Trypanosoma cruzi [2]
  pEC50: < 4.19

## CCc1cn([C@@H]2O[C@H](CO)[C@@H](O)[C@H]2O)c2nccc(N)c12
[1]
  pEC50: < 4.19
Trypanosoma cruzi [2]
  pEC50: < 4.19

## Nc1ccnc2c1c(Br)cn2[C@@H]1O[C@H](CO)[C@@H](O)[C@H]1O
[1]
  pEC50: < 4.19
Trypanosoma cruzi [2]
  pEC50: 6.70
[3]
  selectivity ratio: > 320

## Nc1ccnc2c1c(-c1cccs1)cn2[C@@H]1O[C@H](CO)[C@@H](O)[C@H]1O
[1]
  pEC50: < 4.19
Trypanosoma cruzi [2]
  pEC50: 4.43
[3]
  selectivity ratio: > 1.7

## Nc1ccnc2c1c([N+](=O)[O-])cn2[C@@H]1O[C@H](CO)[C@@H](O)[C@H]1O
[1]
  pEC50: < 4.19
Trypanosoma cruzi [2]
  pEC50: 4.32
[3]
  selectivity ratio: > 1.3

## Nc1ccnc2c1c(-c1ccc(Cl)cc1)cn2[C@@H]1O[C@H](CO)[C@@H](O)[C@H]1O
[1]
  pEC50: < 4.19
Trypanosoma cruzi [2]
  pEC50: < 4.19

## Cc1ccnc2c1c(I)cn2[C@@H]1O[C@H](CO)[C@@H](O)[C@H]1O
[1]
  pEC50: 5.64
Trypanosoma cruzi [2]
  pEC50: 5.10
[3]
  selectivity ratio: 0.29
